Arbovirus inh – antivirals against arbovirus infection | arbovirus infection cell-based antiviral screen | inhibition, % at 10 µM | hit rate 0.37% among 200,000; in the data active = inhibition above about 30%
RAM network inh – inhibitors of the yeast RAM network. S. cerevisiae dse1pr::URA3 reporter, 5-FOA growth OD615, 2 d; analog-sensitive cbk1-as2 kinase mutant strain. inhibition, % at 50 µM. hit rate 1.8% among 190,000. AID 868;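 active = inhibition above a set limit, 3 SD over mean compound inhibition, cut at about 8.4% in these data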;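 note: 0% = DMSO-only wells with no growth and 100% = 10 µM 1-NA-PP1 full growth; inhibition rescues growth on 5-FOA so higher OD means more RAM inhibition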
p47phox inh – p47phox (human) inhibition. P14598. p47phox/p22phox peptide binding, fluorescence polarization, 2 h. inhibition, % at 24.7 µM. hit rate 0.53% among 220,000. AID 1274;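 active = inhibition above about 30%, limit read from the data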;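 note: 0% = p47phox with labelled peptide and 100% = labelled peptide alone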
WT yeast gro inh – growth inhibition of WT yeast, mitochondrial fusion screen; mitochondrial fusion phenotypic screen, WT strain; inhibition, % at 10 µM; hit rate 2.1% among 190,000; in the data active = inhibition above about 58%; tested in S. cerevisiae
Hck-Nef inh – inhibitors of human Hck kinase activated by Nef. P08631. hit rate 0.68% among 220,000. Recombinant Hck-YEEI plus Nef, Z-Lyte FRET kinase assay. inhibition, % at 20 µM. AID 463187;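 active = Hck-Nef kinase inhibition above about 50%, limit read from the data; inactive = inhibition below that limit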;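 note: 0% = DMSO with Hck plus Nef and 100% = Hck alone without Nef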
Target sequence (P08631 whole entry, looked up): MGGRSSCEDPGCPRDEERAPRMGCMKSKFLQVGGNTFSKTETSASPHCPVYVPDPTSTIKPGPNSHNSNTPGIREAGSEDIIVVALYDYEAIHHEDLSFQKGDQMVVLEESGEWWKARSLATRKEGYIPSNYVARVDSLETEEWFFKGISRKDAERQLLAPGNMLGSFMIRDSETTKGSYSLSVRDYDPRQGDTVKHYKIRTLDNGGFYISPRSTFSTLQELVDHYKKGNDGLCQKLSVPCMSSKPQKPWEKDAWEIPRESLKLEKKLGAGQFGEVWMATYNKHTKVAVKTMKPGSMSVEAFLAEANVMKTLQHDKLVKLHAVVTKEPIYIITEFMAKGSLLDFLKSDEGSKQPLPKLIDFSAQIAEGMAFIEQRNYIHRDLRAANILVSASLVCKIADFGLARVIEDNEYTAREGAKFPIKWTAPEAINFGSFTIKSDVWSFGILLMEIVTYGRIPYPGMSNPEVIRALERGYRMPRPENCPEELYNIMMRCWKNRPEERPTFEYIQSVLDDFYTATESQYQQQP
Calb biofilm kill – mixtures killing C. albicans biofilm; C. albicans biofilm persisters + clotrimazole, fluorescence viability; primary screen in compound mixtures of four per well; inhibition, % at 7.6 µM; hit rate 0.02% among 120,000; AID 1242;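 active = inhibition above 30.3% in the primary screen of four-compound pools, then above 30% when the compound was retested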;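 note: compounds exposed to preformed 24 h biofilms for 48 h; 0% = untreated biofilm control and 100% = clotrimazole plus chlorhexidine kill blank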
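Assay system: C. albicans biofilms / Medium: RPMI/MOPS medium, pH 7.0 / Schedule: biofilm formation 24 h, compound exposure 48 h, 37 °C / Measured by: Alamar Blue fluorescence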
* marks the source's active call; other numbers are inactive results; nt = no result shown. Compounds with a hit are over-represented: about 4.6% of the library has one in this group of screens.

SMILES	Arbovirus inh	RAM network inh	p47phox inh	WT yeast gro inh	Hck-Nef inh	Calb biofilm kill
Cc1cc(=O)nc2c3ccccc3n(C(C)C(=O)Nc3c(F)c(F)c(F)c(F)c3F)n12 (stereo not given)	12.2	1.1	-14.1	0.3	18.5	7.8
Cc1cc(C)cc(NC(=S)Nc2cccc3cnccc23)c1	10.6	1.3	-13.0	65.0*	26.3	17.9
C(=C\c1ccccc1)/CN1CCN(c2ncnc3c2oc2ccccc23)CC1	16.5	1.6	-46.3	66.9*	-0.4	nt
O=S(=O)(c1cccc2cccc(Cl)c12)N1CCCC1	3.1	0.6	-6.8	-10.8	9.7	9.9
CS(=O)(=O)c1ccc2nc(NC(=O)c3cccc(NS(=O)(=O)c4ccc(F)c(F)c4)c3)sc2c1	64.7*	5.5	-59.9	-8.0	4.3	8.9
CCCCCCOC(=O)Sc1nc2ccccc2o1	1.9	-1.4	3.6	-16.2	-0.8	nt
CCN(CC)S(=O)(=O)c1cc(NC(=O)CSc2nnc(-c3cccs3)o2)ccc1C	-3.0	2.0	51.9*	-15.0	0.4	12.8
O=C(Oc1coc(CSc2nnc(NC(=O)C3CC3)s2)cc1=O)c1c(F)cccc1F	-19.2	7.1	-8.7	2.5	27.1	4.6
Cc1c2c(n3c(nc4ccccc43)c1C#N)N(CCN1CCOCC1)CC2	-3.7	2.3	-10.6	-16.7	75.5*	3.0
O=C(NCCc1ccccc1)c1ccc2nc(-c3ccco3)c(-c3ccco3)nc2c1	0.9	3.3	-14.2	25.9	15.2	nt
Cc1ccccc1NC(=O)C(C)c1cccc(C(=O)c2ccccc2)c1 (stereo not given)	5.5	5.8	-11.1	-13.8	-1.1	nt
Cc1onc(-c2ccccc2Cl)c1C(=O)Nc1cccc(-c2cn3cccnc3n2)c1	-9.4	9.0*	-15.4	nt	2.6	nt
CCOc1ccc(NC(=O)Nc2ccc3c(c2)N(C)C(=O)CS3)cc1	3.8	11.1*	-33.5	12.2	-0.7	nt
O=C(O)c1ccccc1/C=N/NC(=S)NCc1ccccc1	nt	nt	-1.3	nt	-12.3	15.8
Cc1cccc(OCC(=O)NCc2cc(C)nc3ccccc23)c1	4.2	0.6	-4.0	-11.0	23.0	7.8
CC1(C)CC(=O)C(C=Nc2ccc3[nH]ncc3c2)=C(O)C1	3.8	0.7	6.3	84.2*	0.6	nt
Cc1ccc(-n2cc(CNCCc3cscn3)c(-c3ccc(F)cc3)n2)cc1	-38.7	-0.2	-24.5	68.6*	17.9	23.4
Cc1ccc(Nc2nc3nonc3[nH]c2=O)cc1Cl	-16.5	1.2	-15.6	63.7*	12.9	12.7
O=C(Nc1nc(-c2cccs2)c(-c2cccs2)s1)C1CCCC1	-12.7	5.7	-37.5	71.8*	-0.6	13.8
Cc1cc(C2N=C(N)Nc3nc4ccccc4n32)c(C)n1-c1ccccc1Cl (stereo not given)	-2.1	4.2	41.0*	4.1	3.4	nt
O=C(CCCn1cc([N+](=O)[O-])cn1)Nc1cccnc1	nt	nt	-5.9	nt	23.4	15.9
Cc1ccc(Sc2ncccc2COC(=O)Nc2ccccc2)cc1	15.8	9.2*	-0.9	-12.0	-0.1	nt
O=C(CSc1ccc(F)cc1)Nc1ccc(Br)cc1	4.3	0.6	-7.2	19.2	-10.0	7.5
O=C(C1=C[C@@H](c2csc3ccccc23)C[C@@H](OCc2ccc(CO)cc2)O1)N1CCN(Cc2ccccc2)CC1	-9.8	1.3	nt	93.8*	14.8	13.6
COc1cc(C(=O)Nc2cccc(-c3cn4cccnc4n3)c2)cc(OC)c1OC	-17.2	1.0	-6.0	0.1	16.7	14.8
SMILES	Arbovirus inh	RAM network inh	p47phox inh	WT yeast gro inh	Hck-Nef inh	Calb biofilm kill
CNC(=O)COc1ncnc2scc(-c3ccc(F)cc3)c12	-7.3	-0.4	-3.4	14.6	12.5	13.4
CC(C)Nc1nc(Oc2cccc(Cl)c2Cl)cc(C(F)(F)F)n1	9.4	-0.6	3.0	87.3*	-0.4	nt
CC(=O)Nc1sc(N)nc1-c1ccccc1	-9.8	3.3	-9.7	-4.1	2.7	nt
CCOC(=O)c1sc2ncc([N+](=O)[O-])cc2c1N	nt	nt	0.7	nt	18.8	19.0
COc1ccccc1N1CCN(C(=O)c2oc3ccc(Br)cc3c2C)CC1	-2.9	1.7	-11.4	78.9*	-2.1	6.6
CC(=O)Nc1nnc(-c2ccco2)o1	3.4	0.8	nt	9.9	9.8	3.8
COc1ccc(C(N)=O)cc1NC(=O)c1cccc(F)c1	-4.5	1.2	-6.9	64.7*	-0.6	nt
Cc1ccc(Nc2cc(-n3cccn3)ncn2)c(C)c1	8.3	0.6	-10.8	-0.9	3.6	nt
FC(F)(F)c1cnc(N2CCC(=NOCc3ccc(Cl)cc3)CC2)c(Cl)c1	-2.2	-0.3	0.7	63.2*	-0.3	nt
CC(C)NC(=O)CC1C(=O)N(Cc2ccccc2)C(C)c2nc3ccccc3n21 (stereo not given)	2.5	-0.4	-7.2	4.6	-1.7	16.2
O=C1CC(SC(=Nc2ccccc2)Nc2ccccc2)C(=O)N1c1cccc(Cl)c1 (stereo not given)	-12.3	3.5	-19.4	-10.7	2.2	nt
COc1ccc2c(CC(=O)Nc3ccc(OC)nc3)coc2c1	23.5	0.7	34.7*	-8.3	18.2	23.6
COc1cc([N+](=O)[O-])ccc1N=Nc1c(N)[nH]n(-c2ccccc2)c1=O	-17.1	7.9	3.6	17.5	21.5	8.1
CCOC(=O)c1cnc(N2CCN(C(=O)OCC)CC2)[nH]c1=O	16.2	0.3	3.5	-2.7	21.6	14.9
Cc1ccccc1-n1sc2cc(F)ccc2c1=O	-25.0	6.8	102.3*	95.6	-103.6	13.1
CN(O)C(=O)Nc1ccc([N+](=O)[O-])cc1	3.5	1.2	128.1*	11.3	9.5	11.3
CCc1c(C)nc(SCC(=O)NNC(=O)Cc2ccc(OC)cc2)[nH]c1=O	nt	nt	-4.9	nt	-6.5	24.6
Cc1cc(OCc2cccc(Cl)c2)c(C)cc1CN1CCOCC1	0.9	-0.2	5.5	70.4*	5.7	13.3
Cc1ccccc1Cn1c(=O)n(CCC(=O)NCc2ccc3c(c2)OCO3)c(=O)c2ccccc21	-10.8	0.7	37.1*	-12.3	2.7	nt
CCCCOc1ccc(C2NC(=O)NC(C)=C2C(C)=O)cc1OCC (stereo not given)	-4.9	1.0	-11.4	-2.4	-1.2	-1.3
Cc1cc(NC(=O)c2ccccc2-c2ccccc2)ccc1Br	0.5	6.4	-5.9	72.0*	-2.0	4.2
COc1ccc(N2CSC3=C(C#N)C(c4cc(OC)ccc4OC)CC(=O)N3C2)c(OC)c1 (stereo not given)	-2.5	0.0	6.8	13.3	-0.3	nt
CC(=O)N1CCN(c2ccccc2NC(=O)COc2ccc(Cl)cc2Cl)CC1	3.1	2.0	-18.3	-0.2	-5.2	nt

High-throughput results: PubChem, several laboratories
